IEC-6 cytotox = cytotoxicity in IEC-6 intestinal epithelial cells, primary screen, cytotoxicity control for KLF5 inhibitor project, cell-based, luminescence | IEC-6 cytotoxicity, luminescence viability | inhibition, % at 5 µM | 290,000 tested, 0.78% active | AID 1825, 2009; in the data active = inhibition above about 22%;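 also: 0% = plate median of test compound wells and 100% = cytotoxic reference compound wells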
bCat nuc transl = modulators of beta-catenin nuclear translocation, primary screen, imaging, HeLa cells, immunofluorescence, high-content; nuclear translocation activity, % at 5 µM; 190,000 tested, 0.3% active;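 active = nuclear translocation activity above 50% at 5 µM, with a well cell count of 50 or more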;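 also: per-cell ratio of nuclear to cytoplasmic median beta-catenin stain intensity; plate controls were DMSO negative control for no effect and GSK-3 inhibitor IX positive control for full effect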
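Test system: human HeLa cells, native beta-catenin. Compound dosing: 5 µM primary single dose, 0.1% DMSO, 0.02–20 µM confirmation series. Incubation: compound exposure 24 h at 37°C. Detection: beta-catenin immunostaining with DAPI counterstain, 20x imaging, 6 fields/well. Read-out basis: Nuclear/cytoplasmic beta-catenin signal ratio, % activation.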
BaF3 parental = parental Ba/F3 cell viability inhibition, counter-screen for JAK2V617F inhibitor project, murine pro-B, CellTiter-Glo luminescence; CellTiter-Glo ATP luminescence; inhibition, % at 5.6 µM; 220,000 tested, 1.1% active; AID 1486, 2009;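 active = inhibition above a per-campaign cutoff, the mean inhibition of all tested compounds plus 3 SD, cut at about 27% in these data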;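 also: 0% = DMSO wells and 100% = JAK Inhibitor I control wells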
APP 5UTR inh = inhibitors of APP translation via 5'UTR reporter, primary screen, APP 5'UTR luciferase, SH-SY5Y cells; AID 1285, 2008; 190,000 tested, 0.82% active; inhibition, % at 2 µM; SH-SY5Y APP 5'UTR-luciferase reporter, luminescence;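 active = inhibition above a set limit, derived from the sample mean plus 3 SD, cut at about 45% in these data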
Ba/F3 V617F tox = reduced viability of JAK2V617F-dependent Ba/F3 cells, primary screen, JAK2V617F inhibitor project, cell-based, Ba/F3 EpoR-JAK2V617F, luminescence | inhibition, % at 5.6 µM | 220,000 tested, 1.1% active | ATP luminescence;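 active = inhibition above the campaign mean plus 3 SD over all tested compounds, cut at about 24% in these data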;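 also: cytokine-independent growth of Ba/F3 cells driven by EpoR plus mutant JAK2; 0% = DMSO-treated cells and 100% = JAK inhibitor I control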
MT stabilizer = microtubule stabilizers in HeLa cells, primary screen, imaging, high-content imaging. HeLa tubulin immunostaining HCS, 24 h; share of cells brighter than vehicle mean+2SD. % tubulin-high responders, % at 10 µM. 200,000 tested, 0.83% active. AID 2205, 2009;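 active = plate Z-score above 3 for both tubulin-high and condensed-nucleus cell shares, with cell loss under 80%, at 10 µM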;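 also: anti alpha tubulin signal scored within the nucleus-defined area of each cell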
The depositor's hits bear a star; . = no result shown. In the library only some 2.2% were active in any assay of this set; here they are far more common.

SMILES	IEC-6 cytotox	bCat nuc transl	BaF3 parental	APP 5UTR inh	Ba/F3 V617F tox	MT stabilizer
C=CC[N+]1(CC#Cc2ccccc2)CCCC1	-5	0	56*	-1	46*	2
Cc1ccc(F)cc1NC(=O)C1C2CCC(O2)C1C(=O)O (centres undefined)	4	.	.	.	.	.
CC(=O)OCCCNc1cc(Sc2ccc(Cl)cc2)c2nonc2c1[N+](=O)[O-]	-15	1	2	51*	-2	3
COc1ccc(N(CC(=O)N2CCc3ccccc3C2)S(C)(=O)=O)cc1Cl	-6	.	.	.	.	.
Nc1cc(=O)[nH]c(SCc2nc3ccccc3n2Cc2ccccc2)n1	-3	1	3	46*	-4	5
CCC(=O)N/C(N)=N/c1nc(C)c2cc(OC)ccc2n1	3	.	27*	-27	23	2
O=C(CC(=O)Nc1ccc(Cl)cc1)N/N=C\c1cccc(F)c1	-1	.	.	.	.	.
COc1cc(OC)cc(-c2nnc(SCc3ccc(C(=O)O)cc3)o2)c1	-6	.	.	.	.	.
COc1cc(/C=C2\SC(=N)N(c3ccc(F)cc3)C2=O)ccc1O	12	2	4	-14	0	10*
COc1ccc2[nH]c3c(c2c1)CCNC3C1CC=C(C)CC1 (centres undefined)	11	51*	3	27	0	9.3*
Cc1cnc(C(=O)Nc2ccc(N3CCN(C(=O)OC(C)(C)C)CC3)cc2)cn1	-3	68*	7	-3	0	39*
COc1ccccc1NC(=O)CSc1nnc(C2CCCCC2)n1C	10	-3	3	-1	2	3
CC(=NCCc1c(C)[nH]c2ccc(C)cc12)C1=C(O)CC(c2ccccc2)CC1=O (centres undefined)	6	10	6	88*	1	16*
CC(C)Oc1nnnn1-c1ccccc1	-1	-3	-1	4	0	5
COc1ccc(NC(=O)c2cc(-c3ccccc3OC)on2)cc1	8	145*	6	74*	3	51*
O=C(CCc1ccccc1)NC(c1cccs1)c1cc(Cl)c2cccnc2c1O (centres undefined)	-4	0	1	68*	-1	10*
O=C(Nc1ccc2oc(-c3cccnc3)nc2c1)c1ccc([N+](=O)[O-])o1	-3	0	-2	60*	0	7
Cc1[nH][nH]c(=O)c1C=Nc1ccc(C(F)(F)F)cc1	1	-3	4	77*	3	9
O=C(CC1C(=O)NCCN1CCCc1ccccc1)NCCc1ccccc1Cl (centres undefined)	1	.	.	.	.	.
Cc1cc(C)cc(C(=O)Nc2nnc(SCC(=O)NCC3CCCO3)s2)c1 (centres undefined)	3	.	.	.	.	.
CC(C)c1nnc(NC(=O)c2nc(S(=O)(=O)Cc3ccccc3F)ncc2Cl)s1	18	.	.	.	.	.
COc1ccc(OCC(=O)NNC(=O)c2cccc(S(=O)(=O)N(C)C)c2)cc1	-7	-1	1	50*	-4	8
CCCN(Cc1ccccc1)C(=S)Nc1cccc(C(F)(F)F)c1	-1	1	33*	4	34*	3
C=CCn1c(Cc2ccccc2)nc2c(cnn2-c2ccccc2)c1=O	-6	.	.	.	.	.
CCSc1nnc(NC(=O)c2nc(S(=O)(=O)Cc3ccc(F)cc3)ncc2Cl)s1	-6	.	.	.	.	.
SMILES	IEC-6 cytotox	bCat nuc transl	BaF3 parental	APP 5UTR inh	Ba/F3 V617F tox	MT stabilizer
COC(=O)CSc1nc(-c2ccc(F)cc2)cc(C(F)(F)F)n1	0	-3	4	10	1	4
CCc1cccc(C)c1N=Cc1c(O)c2ccccc2oc1=O	1	.	.	.	.	.
OC1(c2ccccc2)CN(c2ccccc2)C2=[N+]1CCS2 (centres undefined)	5	.	37*	-16	35*	3
O=C1CC(c2ccccc2Br)c2cc3c(cc2N1)CCC3 (centres undefined)	-1	1	5	-11	0	21*
CCC(C)c1ccc(S(=O)(=O)N2CCN3CCCC3C2)cc1 (centres undefined)	3	.	.	.	.	.
CCN(CC)c1ccc(/C=C2\SC(=O)N(C(C)C)C2=O)o1	4	0	44*	.	51*	.
Cc1onc(-c2ccccc2)c1C(=O)N/N=C/c1c(F)cccc1Cl	-5	.	.	.	.	.
Cc1cccc(-c2ocnc2C(=O)Nc2ccccc2NC(=O)c2ccccn2)c1	17	.	.	.	.	.
Nc1ccc(C#Cc2ccccc2)cc1	3	.	5	-7	-3	2
Cc1nc2scc(-c3ccccc3)c2c(=O)n1N=C1C=CC(=O)C=C1	9	2	-10	80*	49*	3
CC1CCN(S(=O)(=O)c2nnc(NC(=O)c3cccc(Cl)c3)s2)CC1	11	.	.	.	.	.
CC1(C)CC(=O)C(CC2=C(O)CC(C)(C)CC2=O)C(=O)C1	-3	1	2	53*	-4	4
O=C(COc1cc2oc(=O)c3c(c2cc1Cl)CCC3)NCc1ccncc1	-2	.	.	.	.	.
CCn1c2ccccc2c2cc(NC(=O)c3cc(C)on3)ccc21	4	-1	2	-11	-1	20*
Nc1ccc2oc(-c3cccc4ccccc34)nc2c1	10	-1	6	49*	0	11
CCOC(=O)c1cc(=O)[nH]c2ccccc12	3	1	6	16	0	2
Cc1ccccc1N1C(N)=NC(N)=NC1(C)C	-4	2	57*	-4	56*	4
CCOC(=O)c1c(C)c(C(=O)Nc2ccc3c(c2)OCO3)c(C)n1C	-2	0	8	-18	-4	3
CCn1c(/C=C/N(C)c2ccccc2)[n+](CC)c2ccc(Cl)cc21	15	-1	65*	-9	87*	3
C[C@H]1O[C@H](O[C@H]2[C@H](O)[C@@H](O)[C@@H](O[C@H]3[C@H](O)[C@@H](O)C(O)O[C@@H]3CO)O[C@@H]2CO)[C@H](O)[C@@H](O)[C@@H]1N[C@H]1C=C(CO)[C@@H](O)[C@H](O)[C@H]1O (some centres undefined)	34*	1	-7	.	24*	.
COc1ccc(/C=C/C2=CCN(Cc3ccc(OC)cc3)CC2)cc1	-5	.	38*	13	16	2
Cc1cccnc1NC(=S)NC(=O)c1oc2ccccc2c1C	-7	.	.	.	.	.
CC(=O)OCCNc1cc(SC(C)C)c2nonc2c1[N+](=O)[O-]	1	-2	4	-7	-4	2
COc1ccc(Nc2oc(-c3ccc(OC)cc3)nc2C#N)cc1	6	0	-2	.	1	.
